Tests used:
Format in all cases: functional
HT-29 = test: Growth inhibition of human HT-29 cells after 72 hrs y MTT assay; conditions: HT-29, 72 h
Procedure, shortened: (§1)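 Cells kept in DMEM with 10% FBS, 10 mM sodium bicarbonate, penicillin, streptomycin and 4 mM glutamine at 37 °C under 5% CO2. Log-phase cells were plated in duplicate at 2500–4000 cells/well. After 24 h, compound in medium was added; analogue stocks were 40 mM in DMSO. Growth was read after 72 h by MTT absorbance at 540 nm in dose-response testing.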

[1] = Growth inhibition of human SJ-G2 cells after 72 hrs y MTT assay; conditions: SJ-G2, 72 h; procedure, shortened: as §1
[2] = Growth inhibition of human BE(2)-C cells after 72 hrs y MTT assay; procedure, shortened: as §1
SW480 = test: Growth inhibition of human SW480 cells after 72 hrs y MTT assay; conditions: SW480, 72 h; procedure, shortened: as §1
MCF7 = test: Growth inhibition of human MCF7 cells after 72 hrs y MTT assay; conditions: MCF7, 72 h; procedure, shortened: as §1
A2780 = test: Growth inhibition of human A2780 cells after 72 hrs y MTT assay; conditions: A2780, 72 h; procedure, shortened: as §1
NCI-H460 = test: Growth inhibition of human H460 cells after 72 hrs y MTT assay; conditions: NCI-H460, 72 h; procedure, shortened: as §1
A-431 = test: Growth inhibition of human A431 cells after 72 hrs y MTT assay; conditions: A-431, 72 h; procedure, shortened: as §1
DU-145 = test: Growth inhibition of human DU145 cells after 72 hrs y MTT assay; conditions: DU-145, 72 h; procedure, shortened: as §1

| GI50 (HT-29) [µM] | GI50 (SW480) [µM] | GI50 (MCF7) [µM] | GI50 (A2780) [µM] | GI50 (NCI-H460) [µM] | GI50 (A-431) [µM] | GI50 (DU-145) [µM] | SMILES | GI50 [1] [µM] | GI50 [2] [µM] |
| --- | --- | --- | --- | --- | --- | --- | --- | --- | --- |
| 52 | > 100 | > 100 | > 100 | > 100 | > 100 | > 100 | CC(C)(C)O[C@H]1OC(=O)[C@H]2[C@@H]1[C@@H]1CC[C@H]2O1 | 48 | > 100 |
|  | > 100 | > 100 | > 100 | > 100 | > 100 | > 100 | C=CCO[C@@H]1OC(=O)[C@H]2[C@@H]1[C@@H]1CC[C@H]2O1 |  | > 100 |
| 37 | > 100 | 89 | 81 | > 100 | > 100 | > 100 | O=C1O[C@H](OCCCOP(=O)(OCC(Cl)(Cl)Cl)OCC(Cl)(Cl)Cl)[C@@H]2[C@H]1[C@H]1CC[C@@H]2O1 | 41 | > 100 |
| 31 | > 100 | > 100 | > 100 | > 100 | > 100 | > 100 | C/C=C/CO[C@@H]1OC(=O)[C@H]2[C@@H]1[C@@H]1CC[C@H]2O1 | 35 | 63 |
| 45 | > 100 | > 100 | > 100 | > 100 | > 100 | > 100 | O=C1O[C@H](OC2CCCCC2)[C@@H]2[C@H]1[C@H]1CC[C@@H]2O1 | 41 | > 100 |
|  |  | > 100 |  | > 100 | > 100 | > 100 | C=CCO[C@H]1OC(=O)[C@H]2[C@@H]1[C@@H]1CC[C@H]2O1 |  |  |
| 51 | > 100 | > 100 | > 100 | > 100 | > 100 | > 100 | C#CCCCCO[C@H]1OC(=O)[C@H]2[C@@H]1[C@@H]1CC[C@H]2O1 | 55 | > 100 |
|  | > 100 | > 100 | > 100 | > 100 | > 100 | > 100 | CCCCCCO[C@@H]1OC(=O)[C@H]2[C@@H]1[C@@H]1CC[C@H]2O1 |  | > 100 |
| 77 | > 100 | > 100 | > 100 | > 100 | > 100 | > 100 | CCO[C@H]1OC(=O)[C@H]2[C@@H]1[C@@H]1CC[C@H]2O1 | 49 | > 100 |
| 42 | 65 | 45 | 33 |  | 52 | 65 | O=C1O[C@H](OCCCOP(=O)(O)O)[C@@H]2[C@H]1[C@H]1CC[C@@H]2O1 | 57 | 67 |

| SMILES | GI50 (HT-29) [µM] | GI50 (SW480) [µM] | GI50 (MCF7) [µM] | GI50 (A2780) [µM] | GI50 (NCI-H460) [µM] | GI50 (A-431) [µM] | GI50 (DU-145) [µM] | GI50 [1] [µM] | GI50 [2] [µM] |
| --- | --- | --- | --- | --- | --- | --- | --- | --- | --- |
| O=C1O[C@H](OCCCOP(=O)(Oc2ccccc2)Oc2ccccc2)[C@@H]2[C@H]1[C@H]1CC[C@@H]2O1 | 40 | > 100 | > 100 | > 100 | > 100 | > 100 | > 100 | 40 | > 100 |
| O=C1OC(=O)C2C3CCC(O3)C12 (configuration not stated) [DEMETHYL-CANTHARIDIN] | 23 | 41 | 34 | 27 | > 100 | 72 | 90 | 23 | 36 |
| O=C1O[C@H](O)[C@@H]2[C@H]1[C@H]1CC[C@@H]2O1 | 14 | > 100 | > 100 | > 100 | > 100 | > 100 | > 100 | 15 | 28 |

Source: ChEMBL document CHEMBL2040765, “Synthesis and anticancer activity of a series of norcantharidin analogues” (2012)
